According to ChEMBL document CHEMBL3351404, “Structure-Activity Studies Reveal the Oxazinone Ring Is a Determinant of Cytochrome P450 2B6 Activity Toward Efavirenz” (ACS Med Chem Lett, 2014):
Each block holds one compound with its values, some of them ahead of it.

How the values were obtained:
[1] = system: Liver microsome; experiment: Drug metabolism in pooled human liver microsomes assessed as compound formation at 10 uM incubated for 60 mins in presence of NADPH by uHPLC-MS/MS method; type: ADME; conditions: 1 h
In short: (§1)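 Metabolite identification in human liver microsome incubations with 10 μM substrate. Products were assigned by m/z (monooxygenated, dihydroxylated, N-dealkylated), uHPLC retention time and MS/MS fragment ions. Parallel incubations in isotopic water located the inserted oxygen from +2 shifts in fragment masses.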

[2] = Retention time of the compound by uHPLC-MS/MS method; type: physicochemical; in short: as §1
[3] = biological target: T1, Cytochrome P450 3A5 (Homo sapiens, UniProt P20815); experiment: Drug metabolism assessed as CYP3A5 (unknown origin)-mediated compound formation at 10 uM incubated for 60 mins in presence of NADPH by uHPLC-MS/MS method; type: ADME; conditions: 1 h
In short: (§2)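 Individual cDNA-expressed human P450s (CYP2B6 in insect microsomes) were incubated separately with each analogue at 10 μM. The enzyme panel covers the major drug-metabolizing P450s. Products were monitored as the metabolites first found in human liver microsome incubations, identified by m/z and retention time.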
Target sequence in this assay (P20815 whole entry): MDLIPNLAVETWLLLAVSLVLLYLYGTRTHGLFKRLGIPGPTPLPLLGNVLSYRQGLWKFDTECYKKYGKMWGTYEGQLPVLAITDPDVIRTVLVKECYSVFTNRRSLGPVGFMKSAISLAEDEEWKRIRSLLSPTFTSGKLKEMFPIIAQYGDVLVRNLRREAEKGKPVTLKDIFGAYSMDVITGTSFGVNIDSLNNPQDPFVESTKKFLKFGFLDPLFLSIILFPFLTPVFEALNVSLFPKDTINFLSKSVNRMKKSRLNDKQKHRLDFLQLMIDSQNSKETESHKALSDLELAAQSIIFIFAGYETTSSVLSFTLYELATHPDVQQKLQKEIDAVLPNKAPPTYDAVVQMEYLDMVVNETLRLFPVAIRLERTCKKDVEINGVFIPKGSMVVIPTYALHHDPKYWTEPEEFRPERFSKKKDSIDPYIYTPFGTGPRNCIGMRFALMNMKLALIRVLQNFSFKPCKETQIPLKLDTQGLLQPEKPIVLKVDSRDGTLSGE

[4] = biological target: T2, Cytochrome P450 2B6 (Homo sapiens, UniProt P20813); experiment: Drug metabolism assessed as CYP2B6 (unknown origin)-mediated compound formation at 10 uM incubated for 60 mins in presence of NADPH by uHPLC-MS/MS method; type: ADME; conditions: 1 h; in short: as §2
T2 sequence (P20813 whole entry): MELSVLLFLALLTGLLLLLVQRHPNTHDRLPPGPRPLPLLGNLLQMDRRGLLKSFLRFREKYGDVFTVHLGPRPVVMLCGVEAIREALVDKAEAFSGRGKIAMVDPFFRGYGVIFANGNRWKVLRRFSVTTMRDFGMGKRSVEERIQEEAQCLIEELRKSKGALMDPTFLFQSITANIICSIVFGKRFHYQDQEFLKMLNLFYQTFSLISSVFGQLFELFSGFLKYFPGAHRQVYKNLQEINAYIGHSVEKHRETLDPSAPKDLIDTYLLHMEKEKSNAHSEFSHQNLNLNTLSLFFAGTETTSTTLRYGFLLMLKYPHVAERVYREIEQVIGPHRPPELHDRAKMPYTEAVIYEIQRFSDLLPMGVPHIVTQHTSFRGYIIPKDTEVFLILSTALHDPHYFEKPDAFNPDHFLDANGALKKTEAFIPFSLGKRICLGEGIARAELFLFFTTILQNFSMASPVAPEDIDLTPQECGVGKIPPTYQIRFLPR

[5] = biological target: T3, Cytochrome P450 1A2 (Homo sapiens, UniProt P05177); experiment: Drug metabolism assessed as CYP1A2 (unknown origin)-mediated compound formation at 10 uM incubated for 60 mins in presence of NADPH by uHPLC-MS/MS method; type: ADME; conditions: 1 h; in short: as §2
T3 sequence (P05177 whole entry): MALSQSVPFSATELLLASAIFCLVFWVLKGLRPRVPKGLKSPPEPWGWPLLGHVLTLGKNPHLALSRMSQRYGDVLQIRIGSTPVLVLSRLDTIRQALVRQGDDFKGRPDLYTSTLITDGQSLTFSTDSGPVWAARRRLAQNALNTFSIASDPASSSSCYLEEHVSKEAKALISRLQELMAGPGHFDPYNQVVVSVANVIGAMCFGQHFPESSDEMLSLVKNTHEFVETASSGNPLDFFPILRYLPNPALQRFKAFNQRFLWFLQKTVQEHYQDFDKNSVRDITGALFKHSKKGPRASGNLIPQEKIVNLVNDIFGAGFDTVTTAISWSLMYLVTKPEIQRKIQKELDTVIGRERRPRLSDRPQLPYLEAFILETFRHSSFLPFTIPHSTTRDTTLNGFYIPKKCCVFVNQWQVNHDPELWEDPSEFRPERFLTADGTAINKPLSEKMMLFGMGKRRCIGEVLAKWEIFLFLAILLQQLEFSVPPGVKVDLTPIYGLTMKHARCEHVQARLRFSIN

[6] = system: Liver microsome; experiment: Drug metabolism in pooled human liver microsomes assessed as compound formation at 10 uM incubated for 60 mins in presence of NADPH and using isotopic water by uHPLC-MS/MS method; type: ADME; conditions: 1 h; in short: as §1
[7] = biological target: T2, Cytochrome P450 2B6; experiment: Activity of CYP2B6 (unknown origin) assessed as maximum depletion rate constant pre-incubated for 5 mins in presence of NADPH by uHPLC-MS/MS based substrate depletion kinetics assay; type: ADME
In short: (§3)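 cDNA-expressed CYP2B6 in insect microsomes. Parent loss was followed over time by substrate depletion, chosen because several metabolites form. Km and maximum depletion rate constant (kdep max, min–1) were derived from depletion kinetics, and Vmax was expressed as pmol/min/pmol P450.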

[8] = biological target: T4, CYP2B6 (Homo sapiens, UniProt P20813); experiment: Activity of CYP2B6 (unknown origin) pre-incubated for 5 mins in presence of NADPH by uHPLC-MS/MS based substrate depletion kinetics assay; type: ADME; conditions: CYP2B6 enzyme (unknown origin); in short: as §3
T4 sequence (P20813 whole entry): T2 sequence (P20813 whole entry)

[9] = system: Liver microsome; experiment: Drug metabolism in pooled human liver microsomes assessed as mono-oxygenated metabolite formation at 10 uM incubated for 60 mins in presence of NADPH by uHPLC-MS/MS method; type: ADME; conditions: 1 h; in short: as §1
[10] = biological target: T4, CYP2B6; experiment: Inhibition of CYP2B6 (unknown origin) assessed as reduction in hydroxybupropion formation by measuring remaining enzyme activity at 10 uM incubated for 10 mins by uHPLC-MS/MS method; type: ADME; conditions: probe bupropion (hydroxybupropion formation), read-out: Activity
In short: (§4)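 CYP2B6 insect microsomes were coincubated with the probe substrate bupropion plus test compound at 10 μM. Hydroxybupropion formation was measured and compared with a vehicle control.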

[11] = biological target: T2, Cytochrome P450 2B6; experiment: Activity of CYP2B6 (unknown origin) assessed per pmol protein pre-incubated for 5 mins in presence of NADPH by uHPLC-MS/MS based substrate depletion kinetics assay; type: ADME; in short: as §3
[12] = biological target: T2, Cytochrome P450 2B6; experiment: Drug metabolism assessed as CYP2B6 (unknown origin)-mediated metabolite formation at 10 uM incubated for 60 mins in presence of NADPH by uHPLC-MS/MS method; type: ADME; conditions: 1 h; in short: as §2
[13] = biological target: T3, Cytochrome P450 1A2; experiment: Drug metabolism assessed as CYP1A2 (unknown origin)-mediated metabolite formation at 10 uM incubated for 60 mins in presence of NADPH by uHPLC-MS/MS method; type: ADME; conditions: 1 h; in short: as §2
[14] = biological target: T1, Cytochrome P450 3A5; experiment: Drug metabolism assessed as CYP3A5 (unknown origin)-mediated metabolite formation at 10 uM incubated for 60 mins in presence of NADPH by uHPLC-MS/MS method; conditions: 1 h
Target sequence in this assay (P20815 whole entry, looked up): as the sequence (P20815 whole entry) above

[15] = biological target: T2, Cytochrome P450 2B6; experiment: (§5) Inhibition of CYP2B6 (unknown origin) assessed as reduction in hydroxybupropion formation at 10 uM incubated for 10 mins by uHPLC-MS/MS method; type: ADME; conditions: 10 min, 10 µM; in short: as §4
[16] = system: Liver microsome; experiment: Drug metabolism in pooled human liver microsomes assessed as metabolite formation at 10 uM incubated for 60 mins in presence of NADPH by uHPLC-MS/MS method; type: ADME; conditions: 1 h; in short: as §1
[17] = biological target: T4, CYP2B6; experiment: as §5; type: ADME; conditions: CYP2B6 enzyme (unknown origin), probe bupropion (hydroxybupropion formation); in short: as §4

Drug metabolism [1]: metabolite_detected | Retention_time [2]: 5.11 min
Compound: CC(O)CC#CC1(C(F)(F)F)OC(=O)Nc2ccc(Cl)cc21 (stereo unspecified)

Drug metabolism [1]: metabolite_detected | Retention_time [2]: 5.6 min
Compound: CCC(O)C#CC1(C(F)(F)F)OC(=O)Nc2ccc(Cl)cc21 (stereo unspecified)

Drug metabolism [3]: metabolite_detected | Drug metabolism [1]: metabolite_detected | Drug metabolism [4]: metabolite_detected | Retention_time [2]: 6.98 min | Drug metabolism [5]: metabolite_detected
Compound: CCCC#CC1(C(F)(F)F)OC(=O)Nc2c(O)cc(Cl)cc21 (stereo unspecified)

Drug metabolism [1]: metabolite_detected | Retention_time [2]: 5 min | Drug metabolism [6]: metabolite_detected
Compound: OC1(C#C[C@]2(C(F)(F)F)OCNc3ccc(Cl)cc32)CC1

K [7]: 0.0088 min⁻¹ | Km [8]: 1.1 µM | Drug metabolism [9]: metabolite_detected | activity at 10 min, 10 µM [10]: 27% | Vmax [11]: 0.97 pmol/min | Drug metabolism [12]: metabolite_detected | Drug metabolism [13]: metabolite_detected | Drug metabolism [14]: metabolite_detected
Compound: CCCC#CC1(C(F)(F)F)OC(=O)Nc2ccc(Cl)cc21 (racemic)

inhibition (INH) [15]: Not Active | Drug metabolism [16]: metabolite_detected
Compound: COc1ccc(C(=O)Nc2ccc(Cl)cc2C(O)(C#CC2CC2)C(F)(F)F)cc1 (racemic)

K [7]: 0.023 min⁻¹ | Km [8]: 0.45 µM | Vmax [11]: 1 pmol/min | inhibition at 10 min, 10 µM [17]: 93%
Compound: O=C1Nc2ccc(Cl)cc2[C@@](C#CC2CC2)(C(F)(F)F)O1 [EFAVIRENZ]
